For five compounds, Activity results are on record in ChEMBL document CHEMBL1123272, “Comparison of (-)-eseroline with (+)-eseroline and dihydroseco analogues in antinociceptive assays: confirmation of rubreserine structure by X-ray analysis” (1986).

Assay [1] has as its system Mus musculus. Briefly: Compound was tested in vivo for narcotic agonist activity (dose in sc, mg/kg) in mice using phenylquinone assay; I = Inactive at 1,10, 30 mg/kg. It counts as functional, organism-based. Further details: dose 30 mg/kg.
Assay [2] relates to Mus musculus. Briefly: Compound was tested in vivo for narcotic antagonist activity (dose in sc, mg/kg) in mice using tail flick antagonism assay. Format: functional. The gist of the method: (§1)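 Mouse tail-flick antagonism assay against morphine, with the test compound given subcutaneously and doses in mg/kg. It was run by an outside laboratory (Medical College of Virginia).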

The subject of assay [3] is Mus musculus. The assay is described as follows: Compound was tested in vivo for narcotic agonist activity (dose in sc, mg/kg) in mice using hot plate assay; I = Inactive at 1,10, 30 mg/kg. It counts as functional, organism-based. Also noted: dose 30 mg/kg. (In general: Hot-plate and tail-flick tests time the reaction to a heat stimulus.)
Assay [4] concerns Mus musculus. The assay is described as follows: Compound was tested in vivo for narcotic agonist activity (dose in sc, mg/kg) in mice using tail flick assay; I = Inactive at 1,10, 30 mg/kg. It counts as functional, organism-based. Also noted: dose 30 mg/kg.
Assay [5] deals with Mus musculus. Briefly: Compound was tested in vivo for narcotic agonist activity (dose in sc, mg/kg) in mice using hot plate assay. It counts as functional. The gist of the method:
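Mouse hot-plate test for narcotic agonist activity with subcutaneous dosing. Values are in mg/kg with 95% confidence limits.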

Assay [6] relates to Mus musculus. The assay is described as follows: Compound was tested in vivo for narcotic agonist activity (dose in sc, mg/kg) in mice using tail flick assay. It counts as functional.
Assay [7] deals with Mus musculus. The assay is described as follows: Compound was tested in vivo for narcotic antagonist activity (dose in sc, mg/kg) in mice using tail flick antagonism assay; I = Inactive at 1,10, 30 mg/kg. Format: functional, organism-based. Also noted: dose 30 mg/kg. The gist of the method: as §1
Assay [8] deals with Mus musculus. The assay is described as follows: Compound was tested in vivo for narcotic agonist activity (dose in sc, mg/kg) in mice using phenylquinone assay. Format: functional.
For assay [9], the system named is Mus musculus. The assay is described as follows: Compound was tested in vivo for narcotic agonist activity (dose in sc, mg/kg) in mice using phenylquinone assay. Format: functional.
For assay [10], the system named is Mus musculus. Briefly: Compound was tested in vivo for narcotic agonist activity (dose in sc, mg/kg) in mice using tail flick assay. It counts as functional.
Assay [11] concerns Mus musculus. Briefly: Compound was tested in vivo for narcotic antagonist activity (dose in sc, mg/kg) in mice using tail flick antagonism assay; I =inactive at 1, 10, 30 mg/kg. It counts as functional, organism-based. Also noted: dose 30 mg/kg. In short, it runs like this:
as §1

Activity calls are given as the source filed them. The calls are words filed in the database; no cut-off is given here.

As to `C=CCN1CC[C@]23c4c5ccc(O)c4O[C@H]2C(=O)CC[C@@]3(O)[C@H]1C5` [NALOXONE], the outcome in the assay with Mus musculus [1], with Mus musculus [3] and in the assay on Mus musculus [4] was inactive. The compound also came in with an Activity with Mus musculus [2] of 0.03.

With `CN1CC[C@@]2(C)c3cc(O)ccc3N(C)[C@@H]12`, the figures for the Activity in the assay with Mus musculus [5], with Mus musculus [6] and in the assay on Mus musculus [8] were 1.6, 2.3 and 0.7, respectively. For the same compound, the outcome in the assay on Mus musculus [7] was inactive.

Consider `CN1c2ccc(O)cc2[C@]2(C)CCN[C@H]12`, for which, in the assay on Mus musculus [3], the result was inactive.

As to `CN1CC[C@]2(C)c3cc(O)ccc3N(C)[C@H]12`, the result in the assay on Mus musculus [3], in the assay on Mus musculus [4] and in the assay with Mus musculus [7] was inactive. The Activity with Mus musculus [8] came to 2.3.

For `CN1CC[C@]23c4c5ccc(O)c4O[C@H]2[C@@H](O)C=C[C@H]3[C@H]1C5` [MORPHINE], the Activity with Mus musculus [5] is on record as 1.3; in the assay on Mus musculus [9], 0.23; in the assay with Mus musculus [10], 5.8. In the assay on Mus musculus [11], the result was inactive.
